The source made the active and inactive calls. No cut-off for these calls is given here.
Tests used:
Type in all cases: functional
Blastomyces dermatitidis [1] = assay: Antifungal activity against Blastomyces dermatitidis Gilchrist & Stokes isolate 1107 at 10 ug/ml after 2 weeks (reference value: 35 mm); conditions: Gilchrist & Stokes isolate 1107, 336 h, read-out: DIZ
How it was run: (§1)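 Mycelial phase grown on Sabouraud dextrose agar at 25°C. Agar pH was set to 6 before the test solution was added and was 5.0-5.5 after. Test solutions contained HOAc and Me2SO, and solvent and blank controls were included. Each quadrant was center-inoculated with a 2 × 2 mm piece of a 2-week-old mycelial culture. Colony diameter was measured weekly for 3 weeks and reported as total increments (mm). Duplicates were run.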

Blastomyces dermatitidis [2] = assay: Antifungal activity against Blastomyces dermatitidis Gilchrist & Stokes isolate 1107 at 80 ug/ml after 3 weeks (reference value: 40 mm); conditions: Gilchrist & Stokes isolate 1107, 504 h, read-out: DIZ; how it was run: as §1
Blastomyces dermatitidis [3] = assay: Antifungal activity against Blastomyces dermatitidis Gilchrist & Stokes isolate 1107 at 60 ug/ml after 3 weeks (reference value: 40 mm); conditions: Gilchrist & Stokes isolate 1107, 504 h, read-out: DIZ; how it was run: as §1
Blastomyces dermatitidis [4] = assay: Antifungal activity against Blastomyces dermatitidis Gilchrist & Stokes isolate 1107 at 10 ug/ml after 3 weeks (reference value: 40 mm); conditions: Gilchrist & Stokes isolate 1107, 504 h, read-out: DIZ; how it was run: as §1
Histoplasma capsulatum [5] = assay: Antifungal activity against Histoplasma capsulatum Darling isolate 1106 at 100 ug/ml after 1 week (reference value: 14 mm)
Histoplasma capsulatum [6] = assay: Antifungal activity against Histoplasma capsulatum Darling isolate 1106 at 80 ug/ml after 1 week (reference value: 14 mm); conditions: Darling isolate 1106, 168 h, read-out: DIZ
Histoplasma capsulatum [7] = assay: Antifungal activity against Histoplasma capsulatum Darling isolate 1106 at 40 ug/ml after 1 week (reference value: 14 mm); conditions: Darling isolate 1106, 168 h, read-out: DIZ
Histoplasma capsulatum [8] = assay: Antifungal activity against Histoplasma capsulatum Darling isolate 1106 at 20 ug/ml after 1 week (reference value: 14 mm); conditions: Darling isolate 1106, 168 h, read-out: DIZ
Histoplasma capsulatum [9] = assay: Antifungal activity against Histoplasma capsulatum Darling isolate 1106 at 10 ug/ml after 1 week (reference value: 14 mm); conditions: Darling isolate 1106, 168 h, read-out: DIZ
Histoplasma capsulatum [10] = assay: Antifungal activity against Histoplasma capsulatum Darling isolate 1106 at 100 ug/ml after 2 weeks (reference value: 25 mm); conditions: Darling isolate 1106, 336 h, read-out: DIZ
Histoplasma capsulatum [11] = assay: Antifungal activity against Histoplasma capsulatum Darling isolate 1106 at 40 ug/ml after 2 weeks (reference value: 25 mm); conditions: Darling isolate 1106, 336 h, read-out: DIZ
Histoplasma capsulatum [12] = assay: Antifungal activity against Histoplasma capsulatum Darling isolate 1106 at 20 ug/ml after 2 weeks (reference value: 25 mm); conditions: Darling isolate 1106, 336 h, read-out: DIZ
Histoplasma capsulatum [13] = assay: Antifungal activity against Histoplasma capsulatum Darling isolate 1106 at 100 ug/ml after 3 weeks (reference value: 31 mm); conditions: Darling isolate 1106, 504 h, read-out: DIZ
Histoplasma capsulatum [14] = assay: Antifungal activity against Histoplasma capsulatum Darling isolate 1106 at 60 ug/ml after 3 weeks (reference value: 31 mm); conditions: Darling isolate 1106, 504 h, read-out: DIZ
Histoplasma capsulatum [15] = assay: Antifungal activity against Histoplasma capsulatum Darling isolate 1106 at 40 ug/ml after 3 weeks (reference value: 31 mm); conditions: Darling isolate 1106, 504 h, read-out: DIZ
Histoplasma capsulatum [16] = assay: Antifungal activity against Histoplasma capsulatum Darling isolate 1106 at 10 ug/ml after 3 weeks (reference value: 31 mm); conditions: Darling isolate 1106, 504 h, read-out: DIZ
Blastomyces dermatitidis [17] = assay: Antifungal activity against Blastomyces dermatitidis Gilchrist & Stokes isolate 1099 at 80 ug/ml after 1 week (reference value: 14 mm)
Blastomyces dermatitidis [18] = assay: Antifungal activity against Blastomyces dermatitidis Gilchrist & Stokes isolate 1099 at 60 ug/ml after 1 week (reference value: 14 mm)
Blastomyces dermatitidis [19] = assay: Antifungal activity against Blastomyces dermatitidis Gilchrist & Stokes isolate 1099 at 40 ug/ml after 1 week (reference value: 14 mm)
Blastomyces dermatitidis [20] = assay: Antifungal activity against Blastomyces dermatitidis Gilchrist & Stokes isolate 1099 at 10 ug/ml after 1 week (reference value: 14 mm); how it was run: as §1
Blastomyces dermatitidis [21] = assay: Antifungal activity against Blastomyces dermatitidis Gilchrist & Stokes isolate 1099 at 80 ug/ml after 2 weeks (reference value: 27 mm)
Blastomyces dermatitidis [22] = assay: Antifungal activity against Blastomyces dermatitidis Gilchrist & Stokes isolate 1099 at 60 ug/ml after 2 weeks (reference value: 27 mm); how it was run: as §1
Blastomyces dermatitidis [23] = assay: Antifungal activity against Blastomyces dermatitidis Gilchrist & Stokes isolate 1099 at 40 ug/ml after 2 weeks (reference value: 27 mm); conditions: Gilchrist & Stokes isolate 1099, 336 h, read-out: DIZ; how it was run: as §1
Blastomyces dermatitidis [24] = assay: Antifungal activity against Blastomyces dermatitidis Gilchrist & Stokes isolate 1099 at 10 ug/ml after 2 weeks (reference value: 27 mm); conditions: Gilchrist & Stokes isolate 1099, 336 h, read-out: DIZ; how it was run: as §1
Blastomyces dermatitidis [25] = assay: Antifungal activity against Blastomyces dermatitidis Gilchrist & Stokes isolate 1099 at 100 ug/ml after 3 weeks (reference value: 34 mm); conditions: Gilchrist & Stokes isolate 1099, 504 h, read-out: DIZ; how it was run: as §1
Blastomyces dermatitidis [26] = assay: Antifungal activity against Blastomyces dermatitidis Gilchrist & Stokes isolate 1107 at 100 ug/ml after 1 week (reference value: 20 mm)
Blastomyces dermatitidis [27] = assay: Antifungal activity against Blastomyces dermatitidis Gilchrist & Stokes isolate 1107 at 60 ug/ml after 1 week (reference value: 20 mm)
Blastomyces dermatitidis [28] = assay: Antifungal activity against Blastomyces dermatitidis Gilchrist & Stokes isolate 1107 at 40 ug/ml after 1 week (reference value: 20 mm)
Blastomyces dermatitidis [29] = assay: Antifungal activity against Blastomyces dermatitidis Gilchrist & Stokes isolate 1107 at 10 ug/ml after 1 week (reference value: 20 mm); how it was run: as §1
Blastomyces dermatitidis [30] = assay: Antifungal activity against Blastomyces dermatitidis Gilchrist & Stokes isolate 1107 at 100 ug/ml after 2 weeks (reference value: 35 mm); conditions: Gilchrist & Stokes isolate 1107, 336 h, read-out: DIZ; how it was run: as §1
Blastomyces dermatitidis [31] = assay: Antifungal activity against Blastomyces dermatitidis Gilchrist & Stokes isolate 1107 at 40 ug/ml after 2 weeks (reference value: 35 mm); conditions: Gilchrist & Stokes isolate 1107, 336 h, read-out: DIZ; how it was run: as §1
Histoplasma capsulatum [32] = assay: Antifungal activity against Histoplasma capsulatum Darling isolate 1098 at 100 ug/ml after 1 week (reference value: 12 mm)
Histoplasma capsulatum [33] = assay: Antifungal activity against Histoplasma capsulatum Darling isolate 1098 at 80 ug/ml after 1 week (reference value: 12 mm); conditions: Darling isolate 1098, 168 h, read-out: DIZ
Histoplasma capsulatum [34] = assay: Antifungal activity against Histoplasma capsulatum Darling isolate 1098 at 60 ug/ml after 1 week (reference value: 12 mm); conditions: Darling isolate 1098, 168 h, read-out: DIZ
Histoplasma capsulatum [35] = assay: Antifungal activity against Histoplasma capsulatum Darling isolate 1098 at 20 ug/ml after 1 week (reference value: 12 mm); conditions: Darling isolate 1098, 168 h, read-out: DIZ
Histoplasma capsulatum [36] = assay: Antifungal activity against Histoplasma capsulatum Darling isolate 1098 at 100 ug/ml after 2 weeks (reference value: 21 mm); conditions: Darling isolate 1098, 336 h, read-out: DIZ
Histoplasma capsulatum [37] = assay: Antifungal activity against Histoplasma capsulatum Darling isolate 1098 at 80 ug/ml after 2 weeks (reference value: 21 mm); conditions: Darling isolate 1098, 336 h, read-out: DIZ
Histoplasma capsulatum [38] = assay: Antifungal activity against Histoplasma capsulatum Darling isolate 1098 at 40 ug/ml after 2 weeks (reference value: 21 mm); conditions: Darling isolate 1098, 336 h, read-out: DIZ
Histoplasma capsulatum [39] = assay: Antifungal activity against Histoplasma capsulatum Darling isolate 1098 at 10 ug/ml after 2 weeks (reference value: 21 mm); conditions: Darling isolate 1098, 336 h, read-out: DIZ
Histoplasma capsulatum [40] = assay: Antifungal activity against Histoplasma capsulatum Darling isolate 1098 at 80 ug/ml after 3 weeks (reference value: 28 mm); conditions: Darling isolate 1098, 504 h, read-out: DIZ

## C[C@@H]1[C@H](O)[C@@H](C)/C=C/C=C/C=C/C=C/C=C/C=C/C=C/[C@H](O[C@@H]2O[C@H](C)[C@@H](O)[C@H](N)[C@@H]2O)C[C@@H]2O[C@](O)(C[C@@H](O)C[C@@H](O)[C@H](O)CC[C@@H](O)C[C@@H](O)CC(=O)O[C@H]1C)C[C@H](O)[C@H]2C(=O)O [AMPHOTERICIN B]
Blastomyces dermatitidis [1]
  zone of inhibition at 10 µg/mL: 9 mm
Blastomyces dermatitidis [2]
  zone of inhibition at 80 µg/mL: 15 mm
Blastomyces dermatitidis [3]
  zone of inhibition at 60 µg/mL: 14 mm
Blastomyces dermatitidis [4]
  zone of inhibition at 10 µg/mL: 15 mm
Histoplasma capsulatum [5]
  Activity: inactive
Histoplasma capsulatum [6]
  zone of inhibition at 80 µg/mL: 5 mm
Histoplasma capsulatum [7]
  zone of inhibition at 40 µg/mL: 6 mm
Histoplasma capsulatum [8]
  zone of inhibition at 20 µg/mL: 6 mm
Histoplasma capsulatum [9]
  zone of inhibition at 10 µg/mL: 7 mm
Histoplasma capsulatum [10]
  zone of inhibition at 100 µg/mL: 6 mm
Histoplasma capsulatum [11]
  zone of inhibition at 40 µg/mL: 9 mm
Histoplasma capsulatum [12]
  zone of inhibition at 20 µg/mL: 7 mm
Histoplasma capsulatum [13]
  zone of inhibition at 100 µg/mL: 10 mm
Histoplasma capsulatum [14]
  zone of inhibition at 60 µg/mL: 13 mm
Histoplasma capsulatum [15]
  zone of inhibition at 40 µg/mL: 13 mm
Histoplasma capsulatum [16]
  zone of inhibition at 10 µg/mL: 17 mm
Blastomyces dermatitidis [17]
  Activity: Active
Blastomyces dermatitidis [18]
  Activity: Active
Blastomyces dermatitidis [19]
  Activity: Active
Blastomyces dermatitidis [20]
  Activity: Active
Blastomyces dermatitidis [21]
  Activity: Active
Blastomyces dermatitidis [22]
  Activity: Active
Blastomyces dermatitidis [23]
  zone of inhibition at 40 µg/mL: 2 mm
Blastomyces dermatitidis [24]
  zone of inhibition at 10 µg/mL: 6 mm
Blastomyces dermatitidis [25]
  zone of inhibition at 100 µg/mL: 2 mm
Blastomyces dermatitidis [26]
  Activity: Active
Blastomyces dermatitidis [27]
  Activity: inactive
Blastomyces dermatitidis [28]
  Activity: inactive
Blastomyces dermatitidis [29]
  Activity: inactive
Blastomyces dermatitidis [30]
  zone of inhibition at 100 µg/mL: 6 mm
Blastomyces dermatitidis [31]
  zone of inhibition at 40 µg/mL: 14 mm
Histoplasma capsulatum [32]
  Activity: inactive
Histoplasma capsulatum [33]
  zone of inhibition at 80 µg/mL: 4 mm
Histoplasma capsulatum [34]
  zone of inhibition at 60 µg/mL: 4 mm
Histoplasma capsulatum [35]
  zone of inhibition at 20 µg/mL: 8 mm
Histoplasma capsulatum [36]
  zone of inhibition at 100 µg/mL: 8 mm
Histoplasma capsulatum [37]
  zone of inhibition at 80 µg/mL: 10 mm
Histoplasma capsulatum [38]
  zone of inhibition at 40 µg/mL: 11 mm
Histoplasma capsulatum [39]
  zone of inhibition at 10 µg/mL: 14 mm
Histoplasma capsulatum [40]
  zone of inhibition at 80 µg/mL: 14 mm
